Results reported in ChEMBL document CHEMBL1649230, “Aryl rhodanines specifically inhibit staphylococcal and enterococcal biofilm formation” (Antimicrob Agents Chemother, 2009).
The source made the active and inactive calls. The calls are words filed in the database; no cut-off is given here.

Legend:
Staphylococcus aureus [1] = assay: Antimicrobial activity against community-acquired Staphylococcus aureus MW2 on medical grade silicone disk assessed as inhibition of bacterial biofilm after 18 hrs by broth microdilution method; type: functional
[2] = tested on: Staphylococcus epidermidis; assay: Antimicrobial activity against coagulase-negative Staphylococcus epidermidis isolate WTBF-40 assessed as inhibition of bacterial biofilm after 18 hrs by broth microdilution method; type: functional
Outline: (§1)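 Static biofilm in tissue culture-treated polystyrene 96-well plates in 0.5× TSB with 1% glucose. Overnight culture diluted 1:100 gives about 5 × 10^6 cells/well. Compound 2-fold series, final 0.2–100 μM, 2% DMSO. Incubated 18 h at 37°C. Washed, heat-fixed 60°C for 60 min, stained with 0.06% crystal violet, read at OD600. MBIC is the lowest concentration giving ≥80% inhibition versus untreated. Geometric mean of ≥3 independent experiments.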

Pseudomonas aeruginosa = assay: Antimicrobial activity against Pseudomonas aeruginosa PAO1 assessed as inhibition of bacterial biofilm after 18 hrs by broth microdilution method; type: functional
Outline: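 Polystyrene plates with breathable lids in 1× TSB (0.25% glucose), 37°C for 18 h. Biofilms form at the air-liquid interface. Stained with crystal violet, dye eluted with 30% acetic acid, OD read. Compound 2-fold series, final 0.2–100 μM in 2% DMSO. MBIC taken at ≥80% inhibition versus untreated. Geometric mean of ≥3 experiments.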

Staphylococcus aureus [3] = assay: Antimicrobial activity against hospital acquired methicillin-resistant Staphylococcus aureus isolate 47263 assessed as inhibition of bacterial biofilm after 18 hrs by broth microdilution method; type: functional
Outline: (§2)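 Biofilm MBIC on tissue culture-treated polystyrene 96-well plates. Twofold dilutions, 0.2 to 100 μM final, with 2% DMSO final. Inoculum was an overnight culture diluted 1:100 (~5 × 10^6 cells/well) in 0.5× TSB plus 1% glucose, grown 18 h at 37°C. Wells washed, heat-fixed 60°C 60 min, stained with 0.06% crystal violet, OD600 read. MBIC is the lowest concentration giving ≥80% inhibition versus untreated; geometric mean of ≥3 experiments.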

Enterococcus faecalis [4] = assay: Antimicrobial activity against Enterococcus faecalis ATCC 51575 on medical grade silicone disk assessed as inhibition of bacterial biofilm after 18 hrs by broth microdilution method; type: functional
Enterococcus gallinarum = assay: Antimicrobial activity against vancomycin-resistant Enterococcus gallinarum isolate 2392 assessed as inhibition of bacterial biofilm after 18 hrs by broth microdilution method; type: functional; outline: as §2
[5] = tested on: Staphylococcus epidermidis; assay: Antimicrobial activity against coagulase-negative Staphylococcus epidermidis isolate WTBF-45 assessed as inhibition of bacterial biofilm after 18 hrs by broth microdilution method; type: functional; outline: as §2
[6] = tested on: Staphylococcus epidermidis; assay: Antimicrobial activity against Staphylococcus epidermidis 1457 on medical grade silicone disk assessed as inhibition of bacterial biofilm after 18 hrs by broth microdilution method; type: functional
Enterococcus faecalis [7] = assay: Antimicrobial activity against vancomycin-resistant Enterococcus faecalis isolate F317 assessed as inhibition of bacterial biofilm after 18 hrs by broth microdilution method; type: functional; outline: as §2
[8] = tested on: Staphylococcus epidermidis; assay: Antimicrobial activity against Staphylococcus epidermidis 1457 assessed as inhibition of bacterial biofilm after 18 hrs by broth microdilution method; type: functional; outline: as §1
Staphylococcus aureus [9] = assay: Antimicrobial activity against community acquired methicillin-resistant Staphylococcus aureus isolate 24209 assessed as inhibition of bacterial biofilm after 18 hrs by broth microdilution method; type: functional; outline: as §2
Staphylococcus aureus [10] = assay: Antimicrobial activity against Staphylococcus aureus ATCC 35556 assessed as inhibition of bacterial biofilm formation after 18 hrs by broth microdilution method in presence of 2 ug/ml fibronectin; type: functional
Outline: (§3)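 Polystyrene 96-well wells precoated with 100 μl fibronectin or fibrinogen (0–20 μg protein/ml) for 24 h at 4°C. Wells then washed with sterile water. The standard MBIC biofilm assay followed: 0.5× TSB with 1% glucose, 2% DMSO, 18 h at 37°C, crystal violet read at OD600.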

Staphylococcus aureus [11] = assay: Antimicrobial activity against community acquired community-acquired Staphylococcus aureus MW2 assessed as inhibition of bacterial biofilm after 18 hrs by broth microdilution method; type: functional; outline: as §2
Staphylococcus aureus [12] = assay: Antimicrobial activity against Staphylococcus aureus ATCC 35556 assessed as inhibition of bacterial biofilm formation after 18 hrs by broth microdilution method in presence of 1 ug/ml fibrinogen; type: functional; outline: as §3
[13] = tested on: Staphylococcus epidermidis; assay: Antimicrobial activity against coagulase-negative Staphylococcus epidermidis isolate WTBF-48 assessed as inhibition of bacterial biofilm after 18 hrs by broth microdilution method; type: functional; outline: as §1
Staphylococcus aureus [14] = assay: Antimicrobial activity against Staphylococcus aureus ATCC 35556 assessed as inhibition of bacterial biofilm formation after 18 hrs by broth microdilution method in presence of 20 ug/ml fibrinogen; type: functional; outline: as §3
Enterococcus faecalis [15] = assay: Antimicrobial activity against vancomycin-resistant Enterococcus faecalis ATCC 51575 assessed as inhibition of bacterial biofilm after 18 hrs by broth microdilution method; type: functional; outline: as §2
Staphylococcus aureus [16] = assay: Antimicrobial activity against Staphylococcus aureus ATCC 35556 assessed as inhibition of bacterial biofilm formation after 18 hrs by broth microdilution method in presence of 10 ug/ml fibrinogen; type: functional; outline: as §3
Staphylococcus aureus [17] = assay: Antimicrobial activity against community acquired methicillin-resistant Staphylococcus aureus isolate 38230 assessed as inhibition of bacterial biofilm after 18 hrs by broth microdilution method; type: functional; outline: as §2
Enterococcus faecium = assay: Antimicrobial activity against vancomycin-resistant Enterococcus faecium isolate EF208 assessed as inhibition of bacterial biofilm after 18 hrs by broth microdilution method; type: functional; outline: as §2
[18] = tested on: Staphylococcus epidermidis; assay: Antimicrobial activity against coagulase-negative Staphylococcus epidermidis isolate WTBF-46 assessed as inhibition of bacterial biofilm after 18 hrs by broth microdilution method; type: functional; outline: as §1
Staphylococcus aureus [19] = assay: Antimicrobial activity against hospital acquired methicillin-resistant Staphylococcus aureus isolate 1094 assessed as inhibition of bacterial biofilm after 18 hrs by broth microdilution method; type: functional; outline: as §2
[20] = tested on: Staphylococcus epidermidis; assay: Antimicrobial activity against Staphylococcus epidermidis O-47 assessed as inhibition of bacterial biofilm after 18 hrs by broth microdilution method; type: functional; outline: as §1
Staphylococcus aureus [21] = assay: Antimicrobial activity against hospital acquired methicillin-resistant Staphylococcus aureus isolate 58336 assessed as inhibition of bacterial biofilm after 18 hrs by broth microdilution method; type: functional; outline: as §2
Staphylococcus aureus [22] = assay: Antimicrobial activity against community acquired methicillin-resistant Staphylococcus aureus isolate 23542 assessed as inhibition of bacterial biofilm after 18 hrs by broth microdilution method; type: functional; outline: as §2
Staphylococcus aureus [23] = assay: (§4) Antimicrobial activity against Staphylococcus aureus ATCC 35556 assessed as inhibition of primary adhesion of bacterial biofilm to PVC surface under static condition at 4 times MBIC after 30 mins by fluorescence emission using BaclLight Live Dead stain; type: functional, organism-based
Outline: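 Mid-log S. aureus ATCC 35556 (OD600 0.5) grown in TSB at 37°C, washed, resuspended in PBS. Compound added (0× to 8× MBIC, 2% DMSO). Suspension placed on tissue culture-treated polystyrene or PVC 96-well plates (eight wells per level) or silicone disks in 24-well plates (three wells). Incubated 30 min at 37°C, then washed. BacLight Live/Dead fluorescence read (ex 485, em 530 nm). Result given as fraction adherent versus untreated.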

Staphylococcus aureus [24] = assay: as §4, with “to polystyrene” for “to PVC”, “condition pretreated with” for “condition at”, “times compound” for “times”, “MBIC for 30 mins measured” for “MBIC”; type: functional
Outline: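 PBS suspension of mid-log S. aureus ATCC 35556 exposed to compound in tubes for 30 min at 37°C. Cells centrifuged to remove free compound and resuspended in PBS at the original density. They were then placed on tissue culture-treated polystyrene for 30 min at 37°C. Wells washed, BacLight Live/Dead fluorescence read (ex 485, em 530 nm). Fraction adherent calculated versus untreated.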

C=CCOc1cc(/C=C2\SC(=S)N(c3ccc(F)cc3)C2=O)ccc1O
MBIC90 (Staphylococcus aureus [1]): 100 µM
MBIC [2]: 50 µM
MBIC (Pseudomonas aeruginosa): >=100 uM
MBIC (Staphylococcus aureus [3]): 8.8 µM
MBIC90 (Enterococcus faecalis [4]): 100 µM
MBIC (Enterococcus gallinarum): >=100 uM
MBIC [5]: 25 µM
MBIC90 [6]: 59.5 µM
MBIC (Enterococcus faecalis [7]): 100 µM
MBIC [8]: 29.7 µM
MBIC (Staphylococcus aureus [9]): 100 µM
MBIC (Staphylococcus aureus [10]): 3.125 µM
MBIC (Staphylococcus aureus [11]): 25 µM
MBIC (Staphylococcus aureus [12]): 3.125 µM
MBIC [13]: 12.5 µM
MBIC (Staphylococcus aureus [14]): 3.125 µM
MBIC (Enterococcus faecalis [15]): 35.4 µM
MBIC (Staphylococcus aureus [16]): 3.125 µM
MBIC (Staphylococcus aureus [17]): 35.4 µM
MBIC (Enterococcus faecium): 35.4 µM
MBIC [18]: 70.7 µM
MBIC (Staphylococcus aureus [19]): 100 µM
MBIC [20]: 59.5 µM

CCOc1cc(/C=C2\SC(=S)N(c3ccc(F)cc3)C2=O)ccc1O
MBIC90 (Staphylococcus aureus [1]): 79.4 µM
MBIC [2]: 50 µM
MBIC (Staphylococcus aureus [21]): 10.5 µM
MBIC (Pseudomonas aeruginosa): >=100 uM
MBIC (Staphylococcus aureus [3]): 8.8 µM
MBIC (Enterococcus faecalis [4]): 29.7 µM
MBIC (Enterococcus gallinarum): 84.1 µM
MBIC [5]: 25 µM
MBIC90 [6]: 42 µM
MBIC (Enterococcus faecalis [7]): 25 µM
MBIC [8]: 42 µM
MBIC (Staphylococcus aureus [9]): 100 µM
MBIC (Staphylococcus aureus [22]): 31.5 µM
MBIC (Staphylococcus aureus [10]): 3.125 µM
MBIC (Staphylococcus aureus [11]): 42 µM
MBIC (Staphylococcus aureus [12]): 3.125 µM
MBIC [13]: 25 µM
MBIC (Staphylococcus aureus [14]): 6.25 µM
MBIC (Staphylococcus aureus [16]): 3.125 µM
MBIC (Staphylococcus aureus [17]): 50 µM
inhibition (Staphylococcus aureus [23]): Active
MBIC (Enterococcus faecium): 31.5 µM
MBIC [18]: 50 µM
MBIC (Staphylococcus aureus [19]): 100 µM
inhibition (INH) (Staphylococcus aureus [24]): >=80%
MBIC [20]: 50 µM

CCOc1cc(/C=C2\SC(=S)N(c3cccc(F)c3)C2=O)ccc1O
MBIC90 (Staphylococcus aureus [1]): 70.7 µM
MBIC [2]: 59.5 µM
MBIC (Staphylococcus aureus [21]): 10.5 µM
MBIC (Pseudomonas aeruginosa): >=100 uM
MBIC (Staphylococcus aureus [3]): 8.8 µM
MBIC (Enterococcus faecalis [4]): 63 µM
MBIC (Enterococcus gallinarum): 50 µM
MBIC [5]: 50 µM
MBIC90 [6]: 59.5 µM
MBIC (Enterococcus faecalis [7]): 100 µM
MBIC [8]: 50 µM
MBIC (Staphylococcus aureus [9]): 100 µM
MBIC (Staphylococcus aureus [22]): 19.8 µM
MBIC (Staphylococcus aureus [10]): 6.25 µM
MBIC (Staphylococcus aureus [11]): 31.5 µM
MBIC (Staphylococcus aureus [12]): 6.25 µM
MBIC [13]: 50 µM
MBIC (Staphylococcus aureus [14]): 6.25 µM
MBIC (Enterococcus faecalis [15]): 63 µM
MBIC (Staphylococcus aureus [16]): 6.25 µM
MBIC (Enterococcus faecium): 50 µM
MBIC [18]: 59.5 µM
MBIC (Staphylococcus aureus [19]): 100 µM
MBIC [20]: 100 µM

CCOc1cc(/C=C2\SC(=S)N(c3cccnc3)C2=O)ccc1O
MBIC90 (Staphylococcus aureus [1]): 25 µM
MBIC [2]: 35.4 µM
MBIC (Staphylococcus aureus [21]): 14.9 µM
MBIC (Pseudomonas aeruginosa): >=100 uM
MBIC90 (Enterococcus faecalis [4]): 19.8 µM
MBIC [5]: 17.7 µM
MBIC90 [6]: 35.4 µM
MBIC (Enterococcus faecalis [7]): 15.7 µM
MBIC [8]: 12.5 µM
MBIC (Staphylococcus aureus [9]): 25 µM
MBIC (Staphylococcus aureus [22]): 25 µM
MBIC (Staphylococcus aureus [10]): 12.5 µM
MBIC (Staphylococcus aureus [11]): 21 µM
MBIC (Staphylococcus aureus [12]): 12.5 µM
MBIC [13]: 17.7 µM
MBIC (Staphylococcus aureus [14]): 12.5 µM
MBIC (Enterococcus faecalis [15]): 21 µM
MBIC (Staphylococcus aureus [16]): 12.5 µM
MBIC (Staphylococcus aureus [17]): 19.8 µM
inhibition (Staphylococcus aureus [23]): Active
MBIC (Enterococcus faecium): 15.7 µM
MBIC [18]: 25 µM
MBIC (Staphylococcus aureus [19]): 25 µM
inhibition (INH) (Staphylococcus aureus [24]): >=80%
MBIC [20]: 59.5 µM
